ChEMBL document CHEMBL5653631, “A Potent and Selective ULK1 Inhibitor Suppresses Autophagy and Sensitizes Cancer Cells to Nutrient Stress” (iScience, 2018)
One block for each molecule: values may come before it.

Assays:
[1] = molecular target: Macrophage colony-stimulating factor 1 receptor (Homo sapiens) (UniProt P07333); test: Inhibition of human recombinant FMS at 500 nM in presence of ATP by radiometric assay relative to control
[2] = molecular target: Serine/threonine-protein kinase 33 (Homo sapiens) (UniProt Q9BYT3); test: Inhibition of human recombinant STK33 at 500 nM in presence of ATP by radiometric assay relative to control
[3] = molecular target: Serine/threonine-protein kinase MAK (Homo sapiens) (UniProt P20794); test: Inhibition of human recombinant MAK at 500 nM in presence of ATP by radiometric assay relative to control
[4] = molecular target: Interleukin-1 receptor-associated kinase 1 (Homo sapiens) (UniProt P51617); test: Inhibition of human recombinant IRAK1 at 40 nM in presence of ATP by radiometric assay relative to control
[5] = molecular target: Serine/threonine-protein kinase pim-1 (Homo sapiens) (UniProt P11309); test: Inhibition of human recombinant PIM1 at 40 nM in presence of ATP by radiometric assay relative to control
[6] = molecular target: TGF-beta receptor type-2 (Homo sapiens) (UniProt P37173); test: Inhibition of human recombinant TGFbR2 at 40 nM in presence of ATP by radiometric assay relative to control
[7] = molecular target: Calcium/calmodulin-dependent protein kinase kinase 2 (Homo sapiens) (UniProt Q96RR4); test: Inhibition of human recombinant CaMKK2 at 40 nM related to control ULK1
[8] = molecular target: Mitogen-activated protein kinase 1 (Homo sapiens) (UniProt P28482); test: Inhibition of human recombinant Erk2 at 40 nM related to control ULK1
[9] = molecular target: Vascular endothelial growth factor receptor 1 (Homo sapiens) (UniProt P17948); test: Inhibition of human recombinant FLT1 at 40 nM related to control ULK1
[10] = molecular target: [Pyruvate dehydrogenase (acetyl-transferring)] kinase isozyme 4, mitochondrial (Homo sapiens) (UniProt Q16654); test: Inhibition of human recombinant PDHK4 at 40 nM related to control ULK1
[11] = molecular target: RAC-beta serine/threonine-protein kinase (Homo sapiens) (UniProt P31751); test: Inhibition of human recombinant AKT2 at 15 nM in presence of ATP by radiometric assay relative to control
Summary of the method: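 Panel of 327 recombinant human kinases in radiometric activity assays, each screened in duplicate at a single inhibitor concentration; percent activity remaining relative to vehicle control, percent inhibition taken as 100 minus activity remaining.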

[12] = molecular target: Calcium/calmodulin-dependent protein kinase type 1D (Homo sapiens) (UniProt Q8IU85); test: Inhibition of human recombinant CaMK1d at 15 nM in presence of ATP by radiometric assay relative to control
[13] = molecular target: Calcium/calmodulin-dependent protein kinase kinase 1 (Homo sapiens) (UniProt Q8N5S9); test: Inhibition of human recombinant CaMKK1 at 15 nM in presence of ATP by radiometric assay relative to control
[14] = molecular target: T1, Dual specificity tyrosine-phosphorylation-regulated kinase 2 (Homo sapiens) (UniProt Q92630); test: Inhibition of human recombinant DYRK2 at 15 nM in presence of ATP by radiometric assay relative to control
T1 sequence (whole entry): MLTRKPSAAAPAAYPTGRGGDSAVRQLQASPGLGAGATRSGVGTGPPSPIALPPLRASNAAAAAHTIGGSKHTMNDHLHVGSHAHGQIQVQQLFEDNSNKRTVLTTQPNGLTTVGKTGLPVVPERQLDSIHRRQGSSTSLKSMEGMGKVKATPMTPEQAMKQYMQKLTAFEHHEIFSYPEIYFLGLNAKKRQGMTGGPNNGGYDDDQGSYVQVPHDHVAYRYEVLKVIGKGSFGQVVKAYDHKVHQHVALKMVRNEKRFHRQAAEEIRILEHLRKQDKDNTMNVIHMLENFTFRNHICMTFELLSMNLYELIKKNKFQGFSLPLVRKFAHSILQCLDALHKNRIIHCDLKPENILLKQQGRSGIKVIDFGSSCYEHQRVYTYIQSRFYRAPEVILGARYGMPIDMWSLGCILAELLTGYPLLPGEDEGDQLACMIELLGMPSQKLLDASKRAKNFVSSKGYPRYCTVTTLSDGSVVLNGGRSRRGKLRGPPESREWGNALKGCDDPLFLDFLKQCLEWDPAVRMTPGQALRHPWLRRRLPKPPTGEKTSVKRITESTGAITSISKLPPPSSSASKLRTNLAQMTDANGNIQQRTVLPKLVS

[15] = molecular target: Receptor tyrosine-protein kinase erbB-2 (Homo sapiens) (UniProt P04626); test: Inhibition of human recombinant ErbB2 at 15 nM in presence of ATP by radiometric assay relative to control
[16] = molecular target: Serine/threonine-protein kinase 26 (Homo sapiens) (UniProt Q9P289); test: Inhibition of human recombinant MST4 at 15 nM in presence of ATP by radiometric assay relative to control
[17] = molecular target: T2, Serine/threonine-protein kinase A-Raf (Homo sapiens) (UniProt P10398); test: Inhibition of human recombinant ARAF at 15 nM related to control ULK1
T2 sequence (whole entry): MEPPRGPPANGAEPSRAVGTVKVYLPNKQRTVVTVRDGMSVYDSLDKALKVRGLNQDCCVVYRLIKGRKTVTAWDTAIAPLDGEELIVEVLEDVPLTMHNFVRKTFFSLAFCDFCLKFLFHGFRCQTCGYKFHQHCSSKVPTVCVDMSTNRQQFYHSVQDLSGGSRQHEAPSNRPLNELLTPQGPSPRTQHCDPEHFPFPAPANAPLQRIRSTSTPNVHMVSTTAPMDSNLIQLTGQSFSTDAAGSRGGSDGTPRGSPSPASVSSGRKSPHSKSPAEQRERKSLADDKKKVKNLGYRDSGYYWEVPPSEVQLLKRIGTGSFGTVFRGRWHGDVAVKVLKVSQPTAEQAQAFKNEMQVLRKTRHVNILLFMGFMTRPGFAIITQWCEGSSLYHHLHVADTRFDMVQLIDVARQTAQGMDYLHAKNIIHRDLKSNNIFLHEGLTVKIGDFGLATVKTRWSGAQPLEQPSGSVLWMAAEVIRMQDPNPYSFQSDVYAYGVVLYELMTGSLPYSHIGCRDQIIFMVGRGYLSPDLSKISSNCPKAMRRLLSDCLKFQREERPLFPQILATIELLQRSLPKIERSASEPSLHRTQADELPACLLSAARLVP
Summary of the method: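 Panel of 327 recombinant human kinases, each assayed in vitro by radiometric activity assay in duplicate at a single inhibitor concentration per compound, chosen with reference to its ULK1 inhibition. Activity remaining was expressed as percent of vehicle control, and percent inhibition was calculated as 100 minus percent activity remaining.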

[Pyruvate dehydrogenase (acetyl-transferring)] kinase isozyme 4, mitochondrial (Homo sapiens), sequence (Q16654 whole entry, looked up): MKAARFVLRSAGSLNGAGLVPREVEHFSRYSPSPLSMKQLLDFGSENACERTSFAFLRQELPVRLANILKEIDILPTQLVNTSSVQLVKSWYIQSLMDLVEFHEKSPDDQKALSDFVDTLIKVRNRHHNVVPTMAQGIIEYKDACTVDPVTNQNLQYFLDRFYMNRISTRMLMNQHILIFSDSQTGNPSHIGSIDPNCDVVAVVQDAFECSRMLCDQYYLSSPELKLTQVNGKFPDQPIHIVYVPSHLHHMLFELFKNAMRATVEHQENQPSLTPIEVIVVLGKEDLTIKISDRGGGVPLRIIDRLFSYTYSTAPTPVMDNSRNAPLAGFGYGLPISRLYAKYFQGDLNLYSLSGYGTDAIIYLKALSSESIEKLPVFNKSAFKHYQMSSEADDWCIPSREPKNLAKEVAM
Serine/threonine-protein kinase MAK (Homo sapiens), sequence (P20794 whole entry, looked up): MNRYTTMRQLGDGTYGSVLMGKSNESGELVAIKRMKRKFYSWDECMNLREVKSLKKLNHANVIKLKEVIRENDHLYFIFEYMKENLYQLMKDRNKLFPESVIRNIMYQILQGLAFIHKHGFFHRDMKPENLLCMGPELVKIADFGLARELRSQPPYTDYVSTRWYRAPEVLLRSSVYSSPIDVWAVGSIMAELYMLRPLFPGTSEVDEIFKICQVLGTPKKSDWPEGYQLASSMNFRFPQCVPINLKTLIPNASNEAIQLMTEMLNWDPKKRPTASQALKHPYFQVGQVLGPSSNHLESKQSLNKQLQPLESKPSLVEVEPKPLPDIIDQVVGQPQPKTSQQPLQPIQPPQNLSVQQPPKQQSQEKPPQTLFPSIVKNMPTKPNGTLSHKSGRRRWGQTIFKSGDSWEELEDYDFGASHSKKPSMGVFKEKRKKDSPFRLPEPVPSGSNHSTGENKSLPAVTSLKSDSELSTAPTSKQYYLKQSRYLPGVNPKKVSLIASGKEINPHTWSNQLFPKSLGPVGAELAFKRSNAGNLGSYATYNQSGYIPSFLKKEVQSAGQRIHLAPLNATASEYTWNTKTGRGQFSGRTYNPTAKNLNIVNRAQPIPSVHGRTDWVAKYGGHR
RAC-beta serine/threonine-protein kinase (Homo sapiens), sequence (P31751 whole entry): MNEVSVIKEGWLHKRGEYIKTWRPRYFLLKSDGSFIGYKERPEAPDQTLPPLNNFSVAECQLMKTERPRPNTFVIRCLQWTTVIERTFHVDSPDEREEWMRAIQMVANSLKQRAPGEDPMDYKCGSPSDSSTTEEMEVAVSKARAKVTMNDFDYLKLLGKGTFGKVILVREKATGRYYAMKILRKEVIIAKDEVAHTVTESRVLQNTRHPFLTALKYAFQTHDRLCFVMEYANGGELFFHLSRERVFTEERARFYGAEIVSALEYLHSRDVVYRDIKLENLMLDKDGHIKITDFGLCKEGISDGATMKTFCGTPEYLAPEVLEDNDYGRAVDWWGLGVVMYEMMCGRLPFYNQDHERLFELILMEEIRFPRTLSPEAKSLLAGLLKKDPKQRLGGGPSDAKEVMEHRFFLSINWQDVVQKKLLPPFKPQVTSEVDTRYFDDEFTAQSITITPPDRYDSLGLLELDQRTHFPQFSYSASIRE
TGF-beta receptor type-2 (Homo sapiens), sequence (P37173 whole entry): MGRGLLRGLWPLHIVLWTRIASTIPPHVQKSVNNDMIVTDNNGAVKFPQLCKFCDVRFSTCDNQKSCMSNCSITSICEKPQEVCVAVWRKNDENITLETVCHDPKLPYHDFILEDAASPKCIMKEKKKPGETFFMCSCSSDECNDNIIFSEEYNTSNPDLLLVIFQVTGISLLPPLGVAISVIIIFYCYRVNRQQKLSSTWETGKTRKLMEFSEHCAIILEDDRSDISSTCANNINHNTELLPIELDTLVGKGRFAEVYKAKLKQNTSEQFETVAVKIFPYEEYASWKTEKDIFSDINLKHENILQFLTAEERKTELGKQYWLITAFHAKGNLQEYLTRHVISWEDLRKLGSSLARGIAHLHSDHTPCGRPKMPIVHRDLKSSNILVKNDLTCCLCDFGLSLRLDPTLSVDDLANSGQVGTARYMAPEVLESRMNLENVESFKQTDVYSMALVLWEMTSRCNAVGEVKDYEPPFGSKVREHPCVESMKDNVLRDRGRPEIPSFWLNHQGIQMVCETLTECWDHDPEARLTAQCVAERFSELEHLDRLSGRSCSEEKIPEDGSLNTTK
Calcium/calmodulin-dependent protein kinase kinase 1 (Homo sapiens), sequence (Q8N5S9 whole entry, looked up): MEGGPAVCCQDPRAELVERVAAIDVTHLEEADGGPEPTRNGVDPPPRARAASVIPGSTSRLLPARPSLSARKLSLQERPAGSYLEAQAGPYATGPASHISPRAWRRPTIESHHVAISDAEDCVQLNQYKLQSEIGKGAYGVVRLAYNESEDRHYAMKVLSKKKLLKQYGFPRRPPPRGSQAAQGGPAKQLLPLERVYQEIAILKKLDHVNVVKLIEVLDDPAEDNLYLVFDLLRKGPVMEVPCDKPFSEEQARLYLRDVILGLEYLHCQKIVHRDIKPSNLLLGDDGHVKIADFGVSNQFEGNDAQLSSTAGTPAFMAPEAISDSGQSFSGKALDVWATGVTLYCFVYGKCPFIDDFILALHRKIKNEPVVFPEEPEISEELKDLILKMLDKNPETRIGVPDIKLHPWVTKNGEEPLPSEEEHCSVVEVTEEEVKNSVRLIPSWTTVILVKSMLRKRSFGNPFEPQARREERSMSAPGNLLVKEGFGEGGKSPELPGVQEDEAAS
Receptor tyrosine-protein kinase erbB-2 (Homo sapiens), sequence (P04626 whole entry): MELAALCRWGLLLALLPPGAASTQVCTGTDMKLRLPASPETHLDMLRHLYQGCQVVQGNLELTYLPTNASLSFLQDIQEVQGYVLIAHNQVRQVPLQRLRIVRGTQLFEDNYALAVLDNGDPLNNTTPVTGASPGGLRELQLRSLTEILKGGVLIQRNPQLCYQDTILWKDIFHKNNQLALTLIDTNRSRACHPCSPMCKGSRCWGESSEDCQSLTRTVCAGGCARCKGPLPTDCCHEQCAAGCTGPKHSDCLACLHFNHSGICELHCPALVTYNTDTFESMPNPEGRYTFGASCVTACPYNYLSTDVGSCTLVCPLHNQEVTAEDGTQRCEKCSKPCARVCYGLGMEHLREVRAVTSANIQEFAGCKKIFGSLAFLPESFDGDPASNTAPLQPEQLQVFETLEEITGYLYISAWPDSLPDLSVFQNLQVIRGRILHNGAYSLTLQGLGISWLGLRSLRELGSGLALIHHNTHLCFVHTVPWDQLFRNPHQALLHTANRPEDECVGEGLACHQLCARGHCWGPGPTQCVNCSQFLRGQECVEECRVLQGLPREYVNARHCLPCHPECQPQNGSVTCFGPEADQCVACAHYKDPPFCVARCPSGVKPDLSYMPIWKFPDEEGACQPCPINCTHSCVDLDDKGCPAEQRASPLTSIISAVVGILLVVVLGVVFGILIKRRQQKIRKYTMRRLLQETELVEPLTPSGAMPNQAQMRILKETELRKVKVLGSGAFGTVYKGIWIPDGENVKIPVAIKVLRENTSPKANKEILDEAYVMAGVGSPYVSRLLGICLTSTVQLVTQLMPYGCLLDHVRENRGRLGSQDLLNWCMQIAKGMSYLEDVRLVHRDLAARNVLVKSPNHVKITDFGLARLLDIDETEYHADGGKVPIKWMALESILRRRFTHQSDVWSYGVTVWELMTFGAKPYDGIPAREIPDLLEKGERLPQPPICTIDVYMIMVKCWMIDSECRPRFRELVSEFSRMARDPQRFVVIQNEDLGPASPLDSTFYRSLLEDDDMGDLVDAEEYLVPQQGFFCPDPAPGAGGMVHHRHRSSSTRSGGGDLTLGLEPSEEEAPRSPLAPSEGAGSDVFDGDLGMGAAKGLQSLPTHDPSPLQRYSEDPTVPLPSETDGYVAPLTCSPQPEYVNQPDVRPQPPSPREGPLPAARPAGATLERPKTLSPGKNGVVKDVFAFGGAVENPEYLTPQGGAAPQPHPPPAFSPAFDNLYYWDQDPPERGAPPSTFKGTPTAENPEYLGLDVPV
Macrophage colony-stimulating factor 1 receptor (Homo sapiens), sequence (P07333 whole entry): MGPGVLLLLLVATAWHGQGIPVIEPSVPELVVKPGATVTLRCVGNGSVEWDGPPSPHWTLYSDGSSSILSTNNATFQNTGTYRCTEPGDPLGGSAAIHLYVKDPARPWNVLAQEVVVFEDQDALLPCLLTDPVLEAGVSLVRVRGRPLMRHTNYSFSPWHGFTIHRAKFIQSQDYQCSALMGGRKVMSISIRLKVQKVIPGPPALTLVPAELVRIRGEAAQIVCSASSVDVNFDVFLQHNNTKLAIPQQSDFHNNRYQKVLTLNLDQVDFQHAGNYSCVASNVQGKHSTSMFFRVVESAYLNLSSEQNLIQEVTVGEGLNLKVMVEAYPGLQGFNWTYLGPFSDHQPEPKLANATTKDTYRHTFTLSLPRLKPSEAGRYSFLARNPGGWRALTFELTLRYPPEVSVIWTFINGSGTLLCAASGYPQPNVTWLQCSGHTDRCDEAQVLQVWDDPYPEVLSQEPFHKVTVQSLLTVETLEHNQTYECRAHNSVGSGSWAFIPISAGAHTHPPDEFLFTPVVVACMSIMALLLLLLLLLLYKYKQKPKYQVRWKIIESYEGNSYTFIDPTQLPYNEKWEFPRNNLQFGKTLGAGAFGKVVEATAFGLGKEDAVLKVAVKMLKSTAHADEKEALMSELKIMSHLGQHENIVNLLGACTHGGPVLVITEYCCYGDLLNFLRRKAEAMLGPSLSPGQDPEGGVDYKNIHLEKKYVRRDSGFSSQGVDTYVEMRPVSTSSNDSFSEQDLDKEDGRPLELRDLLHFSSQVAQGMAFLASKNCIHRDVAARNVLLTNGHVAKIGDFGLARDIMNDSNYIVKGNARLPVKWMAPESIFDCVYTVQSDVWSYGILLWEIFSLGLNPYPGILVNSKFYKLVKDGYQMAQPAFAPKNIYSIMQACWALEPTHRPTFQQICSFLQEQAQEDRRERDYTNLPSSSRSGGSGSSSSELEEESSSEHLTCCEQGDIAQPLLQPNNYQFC

inhibition [1]: 19%
inhibition [2]: 4%
inhibition [3]: 36%
Compound: CNC(=O)c1ccccc1Oc1nc(Nc2cc(OC)c(OC)c(OC)c2)ncc1Br

inhibition [4]: 7%
inhibition [5]: 5%
inhibition [6]: 47%
fold change (FC) [7]: 0
fold change (FC) [8]: 0
fold change (FC) [9]: 0.25
fold change (FC) [10]: 0
Compound: O=C(N[C@@H](C1CC1)C(F)(F)F)c1cc(-c2cnn3cc(-c4ccc(F)cc4)cnc23)cs1

inhibition [11]: 0%
inhibition [12]: 0%
inhibition [13]: 0%
inhibition [14]: 8%
inhibition [15]: 0%
inhibition [16]: 0%
fold change (FC) [17]: 0.07
Compound: CC(C)[C@H](NC(=O)c1cc(-c2cnn3cc(-c4ccc(OCCN5CCCCC5)cc4)cnc23)cs1)C(F)(F)F
